# High-throughput results as filed in PubChem.
# RBBP9 inhibitor = blocks human serine hydrolase RBBP9; recombinant RBBP9, FP-Rh probe fluorescence polarization; actives 0.2% (n = 220,000); inhibition, % at 7.94 µM;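 active = inhibition above the campaign mean of all tested compounds plus 3 SD, cut at about 14% in these data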
#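 Test system – recombinant human RBBP9 · Input – RBBP9 2.5 µM in dispensing solution, pre-mixing · Medium – Tris buffer pH 8.0, NaCl, Pluronic · Schedule – preincubation 30 min plus labeling 45 min at 25 °C · Measured by – fluorescence polarization · Measure – % inhibition · Controls – DMSO and no-protein wells · Replicates – one well per compound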
# Insulin prom up = MIN6 insulin promoter up-regulation; AID 1625; z-score at 5 µM; MIN6 insulin promoter-GFP reporter, high-content imaging; stronger effect = higher value; actives 0.3% (n = 190,000);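 active = z-score above 3 at 5 µM with at least 500 cells counted in the well; inconclusive = wells under 500 cells, flagged as cytotoxic or low count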
# Autophagy HCS = modulators of autophagy; MEF GFP-LC3 puncta imaging; test concentration mostly 10 µM; calls only at 10 µM (by protocol); actives 0.98% (n = 190,000); AID 463193;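 active = percentage of spot-positive cells more than 3 SD above its plate mean, without a fluorescence outlier flag or 80% toxicity; inconclusive = no clear call, values can overlap the other calls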
# Arbovirus anti = antivirals against arbovirus infection; actives 0.37% (n = 200,000); arbovirus infection cell-based antiviral screen; inhibition, % at 10 µM; AID 1251; in the data active = inhibition above about 30%
# PKD1 kinase inh = blocks activity of human protein kinase D1; actives 0.056% (n = 200,000); AID 797; PKD1 kinase fluorescence polarization assay; Q15139; inhibition, % (test concentration not listed); in the data active = inhibition above about 50%
# INS promoter inh = TRM-6 insulin promoter activity inhibition. TRM-6 cells, insulin promoter-eGFP reporter, imaging; reporter expression induced with tamoxifen. inhibition, % at 2 µM. actives 0.9% (n = 130,000). AID 1273;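 active = inhibition above the mean plus 3 SD, with well images judged a real hit on visual review, cut at about 60% in these data, passing the limit was not always enough; inconclusive = inhibition over the cutoff but images rejected on review; inactive = inhibition not above the cutoff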
# A number is an active result; - = inactive; ? = inconclusive; . = no result given; + = active, no number. Hits are enriched below; roughly 2.1% of the tested compounds scored in any of these assays.
SMILES,RBBP9 inhibitor,Insulin prom up,Autophagy HCS,Arbovirus anti,PKD1 kinase inh,INS promoter inh
O=C(Nc1ccc(C2CCCCC2)cc1)C1CCCN(c2ncccn2)C1 (stereo not given),.,3.77,.,.,.,.
CCCCC(=O)c1ccc(O)cc1,-,-,-,-,-,-
Cc1nn2c(NC(C)C)c3c(nc2c1-c1ccccc1)CCC3,-,-,.,.,.,.
O=C(O)c1cc(N/N=C/c2ccc(OCc3ccccc3)cc2)ccc1Cl,-,.,-,39,-,-
CCn1c(COc2cccc3ccccc23)nnc1SCC(=O)OC1CCCCC1,-,-,-,34,-,-
CC1CCN(Cc2ccc(NC(=O)C3CCN(c4nnc(-n5cccc5)s4)CC3)cc2)CC1,-,-,+,-,-,-
O=C(CN1C(=O)c2ccccc2C1=O)Nc1sc2c(c1C(=O)NCc1ccco1)CCCC2,-,-,-,-,-,92
Oc1cccc(Nc2nc(O)c(/C=C3\C=Nc4ccccc43)s2)c1,17.1,-,.,.,.,.
CCN(CC)c1c2c(c(C#N)c3nc4ccccc4n13)CCC2,-,-,-,-,-,-
COCCN(C(=O)C1CCC1)c1nnc(-c2cccnc2)s1,-,-,-,-,-,.
CC1(C)Cc2nc3sc4c(SCC(=O)O)ncnc4c3cc2CO1,-,-,.,.,.,.
O=Cc1ccccc1OCCOc1ccccc1C=O,-,.,+,-,-,-
COc1ccc(CN2C(=O)CCC2(C)C(=O)NC2CCCC2)c(OC)c1 (stereo not given),-,-,-,-,-,70
COC(=O)c1sc2nc(SCc3ccccc3C#N)n(N)c(=O)c2c1C,-,-,-,-,-,-
COc1ccccc1[C@@H]1C(c2cccc(C)c2)=NN(c2ccccc2)[C@H]1C(=O)N1CCOC1=O,-,-,-,-,-,-
COc1ccc(OC)c(Nc2nc(-c3cccc([N+](=O)[O-])c3)nc3ccccc23)c1,-,-,+,-,-,-
COc1ccc(OC)c(NC(=S)N(CCc2c(C)[nH]c3ccc(C)cc23)Cc2cccs2)c1,-,-,-,-,-,-
CC(=O)Nc1cccc(NC(=O)CSc2ccc(-c3cccnc3)nn2)c1,-,-,+,-,-,.
CCN(CC)S(=O)(=O)c1ccc(C(=O)N2CCN(CCN3C(=O)c4cccc5cccc(c45)C3=O)CC2)cc1,-,-,-,-,-,-
Oc1nc(Nc2cccc(Cl)c2)sc1/C=C1\C=Nc2ccccc21,-,-,-,-,-,.
Cc1ccc(NC(=S)NCC2CCN(C(C)c3ccccc3)C2)cc1C (stereo not given),-,-,-,-,-,.
CCC1CC(CSc2ncn[nH]2)OC1=O (stereo not given),-,-,-,-,-,-
O=C(COc1ccccc1)N1c2ccccc2Sc2ccccc21,-,-,-,-,-,?
COc1ccc(F)cc1C(=O)C1CCCN(Cc2cnc(N3CCCC3)s2)C1 (stereo not given),-,-,-,-,-,.
Cc1ccc(S(=O)(=O)N(C)C)cc1NC(=O)COC(=O)/C(=C/c1ccc(F)cc1)c1cccs1,-,-,-,-,-,64
SMILES,RBBP9 inhibitor,Insulin prom up,Autophagy HCS,Arbovirus anti,PKD1 kinase inh,INS promoter inh
CCCc1cc(=O)[nH]c(SCC(=O)c2c(C)[nH]c3ccccc23)n1,-,-,.,.,.,.
CC(=O)Nc1ncc(Cc2cc(Cl)ccc2Cl)s1,-,-,+,-,-,.
Cc1ccc(-c2csc3nc4c5ccccc5c(NCCCN(C)C)nn4c(=O)c23)cc1,-,-,+,-,-,-
O=C(CC1(O)C(=O)N(C/C=C/c2ccccc2)c2ccccc21)c1ccccn1 (stereo not given),-,-,+,-,-,.
CC(=O)N1CC=C2C(C#N)=C(N)C(C#N)(C#N)[C@H](c3ccoc3)[C@H]2C1,-,-,-,-,-,-
COc1ccc(-n2c(-c3ccc(Br)cc3)c[n+]3c2CCc2ccccc2-3)cc1,-,-,-,-,-,-
CCc1ccc(OC2=NS(=O)(=O)c3ccccc32)cc1,-,-,-,-,-,-
Cc1nn(-c2c(Cl)cc(Cl)cc2Cl)c(=O)c2ccccc12,-,3.38,-,-,-,-
Cc1ccccc1-c1nnc(-c2ccccc2)o1,-,-,-,-,-,-
Cc1ccnc(NC(=O)CSc2cc(=O)n(C)c3ccccc23)c1,-,-,+,-,-,.
CC(NC(=O)c1ccccc1)c1ccc(Br)cc1 (stereo not given),-,-,-,-,-,87.5
COc1cccc(-c2nn(C)c3sc(C(=O)Nc4ccc5c(c4)OCCO5)cc23)c1,-,-,+,-,-,.
CCOC(=O)/C(C#N)=C/c1cn(CCOc2ccccc2)c2ccccc12,-,-,-,-,-,-
CS(=O)(=O)n1nc(NCc2cccs2)nc1NCc1cccs1,-,-,-,-,-,-
O=C(NCc1ccc(F)cc1)C1CCCN(S(=O)(=O)c2cccnc2)C1 (stereo not given),-,3.5,-,-,-,.
COc1ccc(C(=O)Nc2cc(Cl)ccc2C(=O)O)cc1,-,-,-,47,-,.
O=C(C1CCN(c2nnc(-n3cccc3)s2)CC1)N1CCN(Cc2ccc3c(c2)OCO3)CC1,-,-,-,-,-,.
CN=c1scc(-c2cccs2)n1/N=C/c1ccccc1O,-,-,-,-,-,-
Cc1ccc2nc(SCC(=O)Nc3ccccc3N3CCOCC3)c(C#N)cc2c1,-,-,+,-,-,-
COC(=O)c1ccc(CSc2nc3ccccc3o2)cc1,-,-,-,-,-,81
O=C(C(=C1NCCN1)n1cncn1)c1ccccc1,-,-,+,-,-,-
Nc1ccc2c(c1)Cc1cc([N+](=O)[O-])ccc1-2,-,.,+,-,-,.
O=C(CN(Cc1ccccc1)S(=O)(=O)c1cccc(C(F)(F)F)c1)NC1CCCCC1,-,-,-,-,-,.
CCc1nc(SCc2ccccn2)c2c(=O)n(C)c(=O)n(C)c2n1,-,-,-,-,-,.
Cc1nnc(NC(=O)CSc2nnc(Cc3ccccc3)n2-c2ccccc2)s1,-,-,-,-,-,-
SMILES,RBBP9 inhibitor,Insulin prom up,Autophagy HCS,Arbovirus anti,PKD1 kinase inh,INS promoter inh
CCN(CC)C(=O)C1CCCN(Cc2ccc(OC)c(C)c2)C1 (stereo not given),-,-,-,-,-,-
Cc1cccc2sc(NC(=O)C3CCCN(S(=O)(=O)c4cccc5nonc45)C3)nc12 (stereo not given),-,6.6,+,-,-,-
CN1CC=C2C(C#N)=C(N)C(C#N)(C#N)[C@H](c3ccoc3)[C@H]2C1,-,.,+,-,-,-
COC(=O)NNC(=O)C(C)Oc1ccc(Cl)cc1Cl (stereo not given),-,-,-,-,-,-
Oc1ccc(-c2csc(Nc3ncccn3)n2)c(O)c1,-,-,-,-,-,.
COc1ccccc1-c1noc(CSc2nc(N)cc(=O)[nH]2)n1,-,-,-,-,-,-
O=S(=O)(CCSc1nc2ccccc2o1)c1nc2ccccc2s1,-,.,+,-,-,-
CCCCNC(=S)NC(=O)c1ccc(Cl)cc1Cl,-,3.1,-,-,-,.
CCS(=O)(=O)N1Cc2ccccc2CC1C(=O)Nc1ccc(C)cc1 (stereo not given),-,-,-,-,-,-
CCN(CC)CCCNC(CC(=O)Nc1cccc([N+](=O)[O-])c1)C(=O)O (stereo not given),-,-,-,-,-,-
CCc1ccc(C(=O)/C=C/c2ccc([N+](=O)[O-])o2)cc1,-,-,+,-,-,-
